# Measurements published in ChEMBL document CHEMBL1127299, “Inhibition of peptidylglycine alpha-amidating monooxygenase by N-substituted homocysteine analogs” (J Med Chem, 1994).
# Non-standard residues stand in square brackets, D forms with d. Residues, ends and D or L forms follow the SMILES beside them. ξ: configuration not given here. *: point of attachment. Hydrocinnamoyl = O=C(CCc1ccccc1)*; hCys = N[C@@H](CCS)C(=O)O; Nle = CCCC[C@H](N)C(=O)O; Cbz = O=C(OCc1ccccc1)*; Boc = CC(C)(C)OC(=O)*; ξhCys = NC(CCS)C(=O)O; OBn = c1ccc(CO*)cc1
# Experiments:
# [1] = biological target: T1, Peptidylglycine alpha-amidating monooxygenase (Rattus norvegicus, UniProt P14925); test: Inhibitory activity against peptidylglycine alpha-amidating monooxygenase (PAM) was determined; assay type: functional
# T1 sequence (P14925 whole entry): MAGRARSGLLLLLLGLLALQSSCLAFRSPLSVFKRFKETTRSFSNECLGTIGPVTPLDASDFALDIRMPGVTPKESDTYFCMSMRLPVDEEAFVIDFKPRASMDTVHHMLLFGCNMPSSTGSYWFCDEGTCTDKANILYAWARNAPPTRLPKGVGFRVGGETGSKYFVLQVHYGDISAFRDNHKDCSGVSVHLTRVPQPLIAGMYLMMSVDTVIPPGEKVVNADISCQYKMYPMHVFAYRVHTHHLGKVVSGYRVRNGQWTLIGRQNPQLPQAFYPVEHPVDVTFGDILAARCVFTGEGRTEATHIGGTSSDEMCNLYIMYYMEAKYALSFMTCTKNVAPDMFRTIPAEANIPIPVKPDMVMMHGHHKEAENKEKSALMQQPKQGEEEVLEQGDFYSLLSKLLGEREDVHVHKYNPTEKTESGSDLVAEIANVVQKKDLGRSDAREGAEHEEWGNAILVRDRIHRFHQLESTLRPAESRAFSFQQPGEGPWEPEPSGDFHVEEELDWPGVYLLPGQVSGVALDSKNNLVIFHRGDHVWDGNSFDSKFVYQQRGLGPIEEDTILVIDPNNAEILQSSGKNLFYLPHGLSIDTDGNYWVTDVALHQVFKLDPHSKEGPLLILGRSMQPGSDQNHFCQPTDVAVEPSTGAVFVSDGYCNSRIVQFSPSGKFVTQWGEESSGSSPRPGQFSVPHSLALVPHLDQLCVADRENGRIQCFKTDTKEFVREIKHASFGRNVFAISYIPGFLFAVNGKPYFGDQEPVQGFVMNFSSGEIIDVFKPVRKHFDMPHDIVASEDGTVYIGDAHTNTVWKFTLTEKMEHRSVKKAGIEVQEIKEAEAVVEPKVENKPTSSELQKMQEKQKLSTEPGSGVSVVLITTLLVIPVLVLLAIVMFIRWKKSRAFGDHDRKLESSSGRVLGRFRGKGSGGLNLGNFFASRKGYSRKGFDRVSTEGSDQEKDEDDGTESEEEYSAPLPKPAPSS
# In short: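 Partially purified PAM (DEAE cartridge, then Sephacryl 300 SF), 13.5 μU, preincubated with inhibitor 20 min at room temperature in 150 mM TES pH 7.0 with 0.001% Triton-100. Started with N-dansyl-D-Tyr-Phe-Gly (2.0 μM) plus ascorbate (3 mM), quenched with EDTA. Seven or more concentrations in duplicate, three runs; IC50 by least squares on log dose–response.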
# [2] = biological target: T2, Peptidylglycine alpha-amidating monooxygenase (Rattus norvegicus) (UniProt P14925); test: (§1) Inhibition of PAM on Substance P biosynthesis in the dorsal root ganglion (DRG) cell culture assay; assay type: functional, tissue-based; design: concentration or dose not given beside the values; details: concentration not given here
# T2 sequence (whole entry): T1 sequence (P14925 whole entry)
# In short: (§2)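 Rat primary dorsal root ganglion neurons cultured without ascorbate for six days. On day 6 inhibitor added (10 μM), then ascorbate 500 μM 12 h later, incubated overnight. SP measured by RIA with an antibody selective for SP over SP-Gly. SP-Gly found by treating a duplicate sample with 3.5 μg PAM and taking the difference in SP; percent inhibition.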
# [3] = biological target: T2, Peptidylglycine alpha-amidating monooxygenase (Rattus norvegicus); test: as §1; assay type: functional, tissue-based; details: concentration not given here; in short: as §2
SMILES,IC50 [1],inhibition [2],inhibition [3]
O=C(N[C@@H](Cc1ccccc1)C(=O)NC(CCS)C(=O)O)c1ccc2ccccc2c1 (stereo partly specified),10 nM,67%,
CCC(C)CC(=O)N[C@@H](Cc1ccccc1)C(=O)N[C@@H](CCS)C(=O)O (stereo partly specified),29 nM,10%,
O=C(O)C[C@H](NC(=O)[C@H](Cc1ccccc1)NC(=O)CCc1ccccc1)C(=O)O (Hydrocinnamoyl-Phe-Asp-OH),> 10000 nM,,
O=C(COc1ccccc1)N[C@@H](Cc1ccccc1)C(=O)NC(CCS)C(=O)O (stereo partly specified),14 nM,22%,
N[C@H](Cc1ccc(O)cc1)C(=O)N[C@@H](Cc1ccccc1)C(=O)NCC(=O)O,> 10000 nM,,
O=C(CCc1ccccc1)N[C@@H](Cc1ccccc1)C(=O)NC(CCS)C(=O)OCc1ccccc1 (stereo partly specified) (Hydrocinnamoyl-Phe-[ξhCys]-OBn),> 10000 nM,,
O=C(CCc1ccccc1)N[C@@H](Cc1ccccc1)C(=O)NC(CCS)C(=O)O (stereo partly specified),15 nM,28%,
O=C(O)CC[C@H](NC(=O)[C@H](Cc1ccccc1)NC(=O)CCc1ccccc1)C(=O)O (Hydrocinnamoyl-Phe-Glu-OH),> 10000 nM,,
O=C(CCc1ccccc1)N[C@@H](Cc1ccccc1)C(=O)N[C@H](CCS)C(=O)O,610 nM,,
O=C(CCc1ccccc1)NC(CCS)C(=O)O (stereo unspecified),7500 nM,,
CN(C)c1cccc2c(S(=O)(=O)N[C@H](Cc3ccc(O)cc3)C(=O)N[C@@H](Cc3ccccc3)C(=O)NCC(=O)O)cccc12,4200 nM,,
CSCC[C@H](NC(=O)CCc1ccccc1)C(=O)NC(CCS)C(=O)O (stereo partly specified),18 nM,,
CC(C)[C@H](NC(=O)CCc1ccccc1)C(=O)NC(CCS)C(=O)O (stereo partly specified) (Hydrocinnamoyl-Val-[ξhCys]-OH),160 nM,,
O=C(CCc1ccccc1)N[C@@H](Cc1ccccc1)C(=O)N[C@@H](CCS)C(=O)O,10 nM,25%,
O=C(CCc1ccccc1)N[C@@H](Cc1ccccc1)C(=O)NC1CCSC1=O (stereo partly specified),> 10000 nM,37%,

# The next lines start with the values.
IC50 [1],inhibition [2],inhibition [3],SMILES
8 nM,42%,,O=C(N[C@@H](Cc1ccccc1)C(=O)NC(CCS)C(=O)O)c1cc2ccccc2[nH]1 (stereo partly specified)
1600 nM,,,O=C(CCc1ccccc1)N[C@@H](Cc1ccccc1)C(=O)NCCCS
4000 nM,,,CC(C)(C)OC(=O)N[C@H](Cc1ccc(O)cc1)C(=O)N[C@@H](Cc1ccccc1)C(=O)NCC(=O)O
340 nM,,,CC(C)(C)OC(=O)N[C@H](Cc1ccc(O)cc1)C(=O)N[C@@H](Cc1ccccc1)C(=O)N[C@@H](CS)C(=O)O
> 10000 nM,,,NC(=O)C[C@H](NC(=O)[C@H](Cc1ccccc1)NC(=O)CCc1ccccc1)C(=O)O (Hydrocinnamoyl-Phe-Asn-OH)
> 10000 nM,,,C[C@H](NC(=O)[C@H](Cc1ccccc1)NC(=O)[C@@H](Cc1ccc(O)cc1)NC(=O)OC(C)(C)C)C(=O)O
39 nM,34%,,CC(C)(C)OC(=O)N[C@H](Cc1ccccc1)C(=O)N[C@@H](Cc1ccccc1)C(=O)N[C@@H](CCS)C(=O)O
18 nM,40%,,O=C(N[C@@H](Cc1ccccc1)C(=O)N[C@@H](CCS)C(=O)O)OCc1ccccc1 (Cbz-Phe-[hCys]-OH)
23 nM,,7%,CCCC[C@H](NC(=O)CCc1ccccc1)C(=O)NC(CCS)C(=O)O (stereo partly specified) (Hydrocinnamoyl-[Nle]-[ξhCys]-OH)
> 10000 nM,,,CC(C)(C)OC(=O)N[C@H](Cc1ccc(O)cc1)C(=O)N[C@@H](Cc1ccccc1)C(=O)N[C@@H](CO)C(=O)O
3500 nM,,,O=C(O)CNC(=O)[C@H](Cc1ccccc1)NC(=O)[C@@H](Cc1ccc(O)cc1)NC(=O)OCc1ccccc1
330 nM,,,O=C(CCc1ccccc1)N[C@@H](Cc1ccccc1)C(=O)N[C@@H](CS)C(=O)O (Hydrocinnamoyl-Phe-Cys-OH)
55 nM,37%,,O=C(CCc1ccc(Cl)c(Cl)c1)N[C@@H](Cc1ccccc1)C(=O)NC(CCS)C(=O)O (stereo partly specified)
53 nM,,,CC(C)(C)OC(=O)N[C@@H](Cc1ccccc1)C(=O)N[C@@H](CCS)C(=O)O (Boc-Phe-[hCys]-OH)
300 nM,,,CC(C)C[C@H](NC(=O)CCc1ccccc1)C(=O)NC(CCS)C(=O)O (stereo partly specified) (Hydrocinnamoyl-Leu-[ξhCys]-OH)
